Experimental findings from ChEMBL document CHEMBL4130429, “Hydroxytriazole derivatives as potent and selective aldo-keto reductase 1C3 (AKR1C3) inhibitors discovered by bioisosteric scaffold hopping approach” (Eur J Med Chem, 2017) are described below.

pIC50: −log10 of the molar value. Activity calls are given as the source filed them. The rule behind the calls is not given here.

A word on the inhibition: it is the share of the control response that was lost under treatment. The term pIC50 denotes −log10 of the IC50, conventionally taken in molar units.

In experiment [1] the target is T1, Aldo-keto reductase family 1 member C3 (Homo sapiens) (UniProt P42330).
T1 sequence (whole entry): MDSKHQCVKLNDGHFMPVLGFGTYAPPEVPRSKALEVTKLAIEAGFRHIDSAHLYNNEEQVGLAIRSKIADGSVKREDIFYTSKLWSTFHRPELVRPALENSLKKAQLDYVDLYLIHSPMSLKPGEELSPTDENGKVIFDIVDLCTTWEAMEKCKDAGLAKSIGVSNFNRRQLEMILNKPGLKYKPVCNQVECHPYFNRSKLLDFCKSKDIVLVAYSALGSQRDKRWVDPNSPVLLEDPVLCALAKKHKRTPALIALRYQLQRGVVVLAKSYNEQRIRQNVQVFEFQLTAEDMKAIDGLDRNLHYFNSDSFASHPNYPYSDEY
The experiment is described as follows: Inhibition of recombinant human AKR1C3 expressed in Escherichia coli BL21 […] at 50 uM using [14C]androstenedione as substrate in presence of NADPH generating system. Summed up: (§1)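 E. coli expressing AKR1C3, unlysed, suspended in 100 mM phosphate pH 6.6 (~15 µg protein). Incubated with [14C]androstenedione (6×10^-4 µCi), Tween 80 0.1 mg/mL, 1 mM ATP, 1 mM MgCl2 and NADPH-generating system (1 mM NADP+, 3 mM glucose-6-phosphate, 3 U G6PDH) for 30 min at 30 °C with shaking. Conversion to testosterone quantified by radioactivity scanning of TLC.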

The target of experiment [2] is T2, Aldo-keto reductase family 1 member C3 (Homo sapiens, UniProt P42330).
T2 sequence (P42330 whole entry): T1 sequence (whole entry)
The experiment is described as follows: Inhibition of recombinant human AKR1C3 expressed in Escherichia coli BL21 (DE) using [14C]androstenedione as substrate in presence of NADPH generating system. Summed up: as §1

For experiment [3], the target named is Prostaglandin G/H synthase 2 (Homo sapiens) (UniProt P35354). The experiment can be described thus: Inhibition of human COX2 assessed as reduction in PGF2alpha production at 100 uM by ELISA. In general terms: ELISA stands for enzyme-linked immunosorbent assay.
Prostaglandin G/H synthase 2 (Homo sapiens), sequence (P35354 whole entry, looked up): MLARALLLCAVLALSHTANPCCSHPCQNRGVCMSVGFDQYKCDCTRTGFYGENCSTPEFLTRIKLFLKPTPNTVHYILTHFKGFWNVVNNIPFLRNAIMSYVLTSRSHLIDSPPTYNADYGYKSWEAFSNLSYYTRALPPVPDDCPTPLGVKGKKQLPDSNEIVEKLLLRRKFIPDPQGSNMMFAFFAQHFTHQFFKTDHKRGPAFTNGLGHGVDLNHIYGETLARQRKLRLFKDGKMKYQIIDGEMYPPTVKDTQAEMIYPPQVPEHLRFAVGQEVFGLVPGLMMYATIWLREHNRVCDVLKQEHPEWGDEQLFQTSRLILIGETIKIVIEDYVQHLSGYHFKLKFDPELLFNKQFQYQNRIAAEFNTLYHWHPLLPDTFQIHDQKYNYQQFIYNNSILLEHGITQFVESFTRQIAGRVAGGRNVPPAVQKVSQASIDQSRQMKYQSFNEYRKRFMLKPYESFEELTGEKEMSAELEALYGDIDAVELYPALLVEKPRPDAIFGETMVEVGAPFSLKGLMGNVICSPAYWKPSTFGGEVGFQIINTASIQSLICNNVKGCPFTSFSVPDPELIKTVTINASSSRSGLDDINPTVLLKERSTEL
Experiment [4] is described as follows: Selectivity index, ratio of IC50 for ovine COX1 to IC50 for AKR1C3 (unknown origin).
Experiment [5] is filed under the species Homo sapiens. The experiment is described as follows: Selectivity index, ratio of IC50 for AKR1C2 (unknown origin) to IC50 for AKR1C3 (unknown origin).
For experiment [6], the target named is T3, Aldo-keto reductase family 1 member C2 (Homo sapiens, UniProt P52895).
T3 sequence (P52895 whole entry): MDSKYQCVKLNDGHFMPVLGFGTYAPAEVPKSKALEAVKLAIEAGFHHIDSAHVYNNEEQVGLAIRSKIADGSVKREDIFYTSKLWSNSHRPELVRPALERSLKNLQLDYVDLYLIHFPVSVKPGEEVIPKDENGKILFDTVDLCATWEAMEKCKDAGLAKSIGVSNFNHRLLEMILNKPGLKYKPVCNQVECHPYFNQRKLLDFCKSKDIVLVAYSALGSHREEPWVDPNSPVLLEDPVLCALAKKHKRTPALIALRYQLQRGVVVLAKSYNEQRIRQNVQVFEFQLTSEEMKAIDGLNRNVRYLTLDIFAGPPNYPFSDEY
The experiment is described as follows: Inhibition of AKR1C2 (unknown origin) using S-tetralol as substrate by fluorimtery. Summed up: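 Purified recombinant enzyme (GST-tagged, glutathione-sepharose purified, thrombin-cleaved) with S-tetralol in 100 mM phosphate pH 7, 200 µM NADP+, 10% ethanol. IC50 from initial velocities versus solvent controls; means of two experiments in triplicate.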

For experiment [7], the target named is T4, Prostaglandin G/H synthase 1 (Ovis aries, UniProt P05979).
T4 sequence (P05979 whole entry): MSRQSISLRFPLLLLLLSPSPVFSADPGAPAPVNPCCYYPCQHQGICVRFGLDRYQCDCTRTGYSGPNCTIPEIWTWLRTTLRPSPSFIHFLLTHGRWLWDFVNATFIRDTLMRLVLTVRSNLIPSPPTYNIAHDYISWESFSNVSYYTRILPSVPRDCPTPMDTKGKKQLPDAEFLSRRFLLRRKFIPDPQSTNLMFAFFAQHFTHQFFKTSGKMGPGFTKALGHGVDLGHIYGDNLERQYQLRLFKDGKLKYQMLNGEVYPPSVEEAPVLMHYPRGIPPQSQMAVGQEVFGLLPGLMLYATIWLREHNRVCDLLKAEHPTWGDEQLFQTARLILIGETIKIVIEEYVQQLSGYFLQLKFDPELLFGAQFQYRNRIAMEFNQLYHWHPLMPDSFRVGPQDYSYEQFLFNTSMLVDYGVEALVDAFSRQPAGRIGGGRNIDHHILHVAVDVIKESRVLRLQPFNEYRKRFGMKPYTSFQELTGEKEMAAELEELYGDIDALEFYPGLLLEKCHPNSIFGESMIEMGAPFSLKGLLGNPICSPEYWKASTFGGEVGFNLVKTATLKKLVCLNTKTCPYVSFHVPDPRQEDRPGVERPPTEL
The experiment can be described thus: Inhibition of ovine COX1 assessed as reduction in PGF2alpha production by ELISA. Summed up: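 Commercial COX (ovine COX-1/human COX-2) inhibitor screening kit. PGH2 formed by COX is reduced by SnCl2 to PGF2α, which is quantified by ELISA absorbance. IC50 by linear regression. Mean ± SE of at least three experiments.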

For experiment [8], the species on record is Homo sapiens. The experiment is described as follows: Selectivity index, ratio of IC50 for human COX2 to IC50 for AKR1C3 (unknown origin).
The target in experiment [9] is T5, Prostaglandin G/H synthase 1 (Ovis aries) (UniProt P05979).
T5 sequence (whole entry): T4 sequence (P05979 whole entry)
The experiment can be described thus: Inhibition of ovine COX1 assessed as reduction in PGF2alpha production at 100 uM by ELISA.

The target in experiment [10] is T2, Aldo-keto reductase family 1 member C3. The experiment can be described thus: Inhibition of AKR1C3 (unknown origin) using S-tetralol as substrate in presence of NADP+ by fluorimtery. Summed up: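 Purified recombinant enzyme (GST-tagged, glutathione-sepharose purified, thrombin-cleaved) with S-tetralol in 100 mM phosphate pH 7, 200 µM NADP+, 10% ethanol. […] NADPH formation followed fluorimetrically (ex 340/em 460 nm) at 37 °C. IC50 from initial velocities versus solvent controls; means of two experiments in triplicate.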

Experiment [11] deals with CWR22R. The experiment can be described thus: Antiproliferative activity against human 22Rv1 cells after 72 hrs by sulforhodamine B colorimetric proliferation assay. The experiment is classed as functional, cell-based. The conditions noted are these: 22Rv1, 72 h. Summed up:
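22RV1 castration-resistant prostate cells were seeded at 10,000 cells/well in RPMI with 10% charcoal-stripped serum and allowed to adhere for 24 h at 37 °C, 5% CO2. Inhibitor dilutions in ethanol were added in triplicate for 72 h, with ethanol-matched controls (max 1% v/v). Growth was read by SRB and given as %T/C (treated/control OD). Means of two experiments, each in triplicate.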

The subject of experiment [12] is CWR22R. The experiment can be described thus: Antiproliferative activity against human 22Rv1 cells at 20 uM after 72 hrs by sulforhodamine B colorimetric proliferation assay. The experiment is classed as functional, cell-based.
Experiment [13] concerns CWR22R. The experiment can be described thus: Antiproliferative activity against human 22Rv1 cells at 60 uM after 72 hrs by sulforhodamine B colorimetric proliferation assay. The experiment is classed as functional, cell-based.
The subject of experiment [14] is CWR22R. The experiment can be described thus: Synergistic antiproliferative activity against human 22Rv1 cells at 60 uM after 72 hrs in presence of 10 uM abiraterone by sulforhodamine B colorimetric proliferation assay. The experiment is classed as functional. Summed up:
(§2)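 Co-treatment by SRB assay: 22RV1 cells in RPMI with 10% charcoal-stripped serum, given 60 µM inhibitor with or without 10 µM abiraterone or 20 µM enzalutamide for 72 h. Growth expressed as % T/C (mean OD treated/control ×100). Means of two experiments in triplicate.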

Experiment [15] relates to CWR22R. The experiment is described as follows: Synergistic antiproliferative activity against human 22Rv1 cells at 60 uM after 72 hrs in presence of 20 uM enzalutamide by sulforhodamine B colorimetric proliferation assay. In kind it is functional. Summed up: as §2
For experiment [16], the system named is CWR22R. The experiment is described as follows: Inhibition of AKR1C3-mediated testosterone production in human 22Rv1 cells after 1 hr in presence of androstenedione by ELISA. The experiment is classed as functional, cell-based. Summed up: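 22RV1 cells seeded at 30,000/well in RPMI with 10% charcoal-stripped serum, 24 h. Inhibitor added at four concentrations for 1 h, then 28 nM androstenedione, further 24 h. Supernatant testosterone measured by ELISA at 405 nm against a standard curve, corrected for androstenedione cross-reactivity. Means of two experiments in triplicate.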

The subject of experiment [17] is CWR22R. The experiment is described as follows: Inhibition of AKR1C3-mediated testosterone production in human 22Rv1 cells at 100 uM after 1 hr in presence of androstenedione by ELISA. The experiment is classed as functional. To be noted: 22Rv1, 1 h.
Experiment [18] concerns CWR22R. The experiment is described as follows: Antiproliferative activity against human 22Rv1 cells at 10 uM after 72 hrs by sulforhodamine B colorimetric proliferation assay. The experiment is classed as functional, cell-based.

Regarding `O=C(Nc1cccc(C(F)(F)F)c1)c1nsnc1O`, the inhibition in experiment [1] came out at 47.2%. The pIC50 in experiment [2] was at most 4.30.
Consider `Cn1nnc(O)c1C(=O)Nc1cccc(C(F)(F)F)c1`, for which the pIC50 in experiment [2] is 4.48.
Consider `O=C(Nc1cccc(C(F)(F)F)c1)c1c(O)nnn1Cc1ccccc1`, for which the inhibition in experiment [3] came out at 7.5%; in [9], 15%. For the same compound, the figures for the Ratio IC50 (in experiment [4]; in the experiment filed under Homo sapiens [5]; in the experiment listed under Homo sapiens [8]) were above 208, 131 and above 208, respectively. Moreover, the pIC50 is 4.20 in [6]; below 4.00 in [7]; 6.32 in [10]; 4.99 in experiment [2]; 4.17 in the experiment on CWR22R [11].
As to `CNC(=O)c1ccc(N2C(=S)N(c3ccc(C#N)c(C(F)(F)F)c3)C(=O)C2(C)C)cc1F`, the result in the experiment on CWR22R [12] was inactive.
On to `O=C(Nc1cccc(C(F)(F)F)c1)c1nonc1O`, for which the inhibition in experiment [1] worked out at 35.4%. For the same compound, the pIC50 in experiment [2] is below 4.30.
For the compound `COc1ccc(Cn2nnc(O)c2C(=O)Nc2cccc(C(F)(F)F)c2)cc1`, the inhibition is 12% in [3], 0% in experiment [9] and “Dose-dependent effect” in the experiment with CWR22R [16]. Also, the Ratio IC50 in experiment [4] was above 322; in the experiment filed under Homo sapiens [5], 236; in the experiment listed under Homo sapiens [8], above 322. Besides, the outcome in the experiment on CWR22R [13] was inactive. For the same compound, the Activity in the experiment with CWR22R [14] is given as 45%; in the experiment on CWR22R [15], 50%. Also, the pIC50 is 4.14 in [6]; below 4.00 in experiment [7]; 6.51 in [10]; 5.45 in experiment [2]; 4.09 in the experiment on CWR22R [11]. Further, the inhibition at 100 µM with CWR22R [17] worked out at 50%.
With `O=C(Nc1cccc(C(F)(F)F)c1)c1nn(CC2CC2)nc1O`, the inhibition in [1] is 5.35%. In addition, the pIC50 in experiment [2] is below 4.30.
On to `O=C(Nc1cccc(C(F)(F)F)c1)c1c(O)nnn1CC1CC1`, for which the inhibition in [3] came to 9.6%; in experiment [9] it was 17%. For the same compound, the Ratio IC50 in experiment [4] was above 63; in the experiment listed under Homo sapiens [5], 44; in the experiment filed under Homo sapiens [8], above 63. Also, the pIC50 in [6] is 4.15; in experiment [7], below 4.00; in [10], 5.80; in experiment [2], 4.88.
Regarding `O=C(O)c1ccccc1Nc1cccc(C(F)(F)F)c1` [FLUFENAMIC ACID], the pIC50 in experiment [7] is 4.85; in experiment [10] it was 6.36; in [2] it was 5.06; in the experiment on CWR22R [11], 3.94.
With `Cn1nc(O)c(C(=O)Nc2cccc(C(F)(F)F)c2)n1`, in experiment [1], the inhibition worked out at 18.5%. For the same compound, the pIC50 in [2] is below 4.30.
For `C[C@]12CC[C@H](O)CC1=CC[C@@H]1[C@@H]2CC[C@]2(C)C(c3cccnc3)=CC[C@@H]12`, the result with CWR22R [18] was inactive.
